Reference: ChEMBL document CHEMBL3407337, “Molecular design, synthesis and biological research of novel pyridyl acridones as potent DNA-binding and apoptosis-inducing agents” (Eur J Med Chem, 2015)
Activity calls are given as the source filed them. No cut-off for these calls is given here.

Assays:
K562 = test: Antiproliferative activity against human K562 cells after 48 hrs by MTT assay; format: functional, cell-based; conditions: K562, 48 h
Outline: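 K562 suspension cells in RPMI-1640 with 10% FBS, 37 °C, 5% CO2. Seeded at 1.5×10^4 cells/well, exposed 48 h to final 50, 25, 10, 1 and 0.1 μM. MTT (5 mg/mL) added for 4 h at 37 °C. IC50 from the dose series.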

[1] = molecular target: T1, DNA topoisomerase 1 (Homo sapiens) (UniProt P11387); test: Inhibition of recombinant human Topo1-mediated relation of supercoiled pBR322 DNA at 50 uM after 30 mins by agarose gel electrophoresis
T1 sequence (whole entry): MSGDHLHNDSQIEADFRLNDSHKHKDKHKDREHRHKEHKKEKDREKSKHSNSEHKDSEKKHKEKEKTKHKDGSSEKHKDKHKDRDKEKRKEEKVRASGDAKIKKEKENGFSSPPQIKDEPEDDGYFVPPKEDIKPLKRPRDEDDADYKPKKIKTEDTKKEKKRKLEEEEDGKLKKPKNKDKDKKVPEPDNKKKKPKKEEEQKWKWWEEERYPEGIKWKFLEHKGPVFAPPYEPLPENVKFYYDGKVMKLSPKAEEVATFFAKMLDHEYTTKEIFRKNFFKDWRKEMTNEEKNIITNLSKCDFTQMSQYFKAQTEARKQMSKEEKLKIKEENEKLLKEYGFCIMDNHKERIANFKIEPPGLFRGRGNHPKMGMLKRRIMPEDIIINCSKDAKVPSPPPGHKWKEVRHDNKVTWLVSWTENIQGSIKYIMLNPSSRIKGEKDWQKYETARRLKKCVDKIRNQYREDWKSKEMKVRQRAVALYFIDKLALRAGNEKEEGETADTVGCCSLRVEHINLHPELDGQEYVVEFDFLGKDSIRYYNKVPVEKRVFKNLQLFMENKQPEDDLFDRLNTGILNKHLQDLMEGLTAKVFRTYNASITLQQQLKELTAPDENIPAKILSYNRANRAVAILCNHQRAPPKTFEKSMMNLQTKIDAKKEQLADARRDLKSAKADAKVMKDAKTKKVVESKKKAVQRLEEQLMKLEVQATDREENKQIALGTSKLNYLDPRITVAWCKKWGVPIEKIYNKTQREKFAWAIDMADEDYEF
Outline: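 pBR322 at 100 ng with 1.0 unit recombinant human topo I. Incubated 30 min at 37 °C in 35 mM Tris-HCl pH 8.0, 5 mM MgCl2, 72 mM KCl, 0.01% BSA, 2 mM spermidine and 5 mM DTT. Run on 1% agarose in TAE at 100 V for 25 min. EB-stained gel viewed under UV.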

SMILES | IC50 (K562) | inhibition [1]
COCCNC(=O)c1ccc(NCc2cccnc2)c2c(=O)c3cccc(OC)c3[nH]c12 | > 50 µM | inactive
Cc1cccc2c(=O)c3c(NCc4cccnc4)ccc(C(=O)NCCCN(C)C)c3[nH]c12 | 11.8 µM | Active
COc1cccc2c1C(=O)c1c(O)c3c(c(O)c1C2=O)C[C@@](O)(C(=O)CO)C[C@@H]3O[C@H]1C[C@H](N)[C@H](O)[C@H](C)O1 [DOXORUBICIN] | 0.55 µM | 
CN(C)CCNC(=O)c1ccc(NCc2ccncc2)c2c(=O)c3ccccc3[nH]c12 | 6.33 µM | Active
COCCNC(=O)c1ccc(NCc2cccnc2)c2c(=O)c3cccc(C)c3[nH]c12 | > 50 µM | inactive
Cc1cccc2c(=O)c3c(NCc4ccccn4)ccc(C(=O)NCCN(C)C)c3[nH]c12 | 1.71 µM | Active
CN(C)CCNC(=O)c1ccc(NCc2ccncc2)c2c(=O)c3cc(Cl)cc(Cl)c3[nH]c12 | 0.97 µM | Active
COCCNC(=O)c1ccc(NCc2ccccn2)c2c(=O)c3cccc(C)c3[nH]c12 | > 50 µM | inactive
Cc1cccc2c(=O)c3c(NCc4cccnc4)ccc(C(=O)NCCN(C)C)c3[nH]c12 | 1.09 µM | Active
Cc1cccc2c(=O)c3c(NCc4ccccn4)ccc(C(=O)NCCCN(C)C)c3[nH]c12 | 6.45 µM | Active
COc1cccc2c(=O)c3c(N(Cc4ccccn4)Cc4ccccn4)ccc(C(=O)NCCN(C)C)c3[nH]c12 | 13.9 µM | inactive
COCCNC(=O)c1ccc(NCc2ccccn2)c2c(=O)c3cccc(OC)c3[nH]c12 | > 50 µM | inactive
COCCNC(=O)c1ccc(N(Cc2ccccn2)Cc2ccccn2)c2c(=O)c3cccc(C)c3[nH]c12 | 11.2 µM | inactive
COc1cccc2c(=O)c3c(N(Cc4ccccn4)Cc4ccccn4)ccc(C(=O)NCCCN(C)C)c3[nH]c12 | 13.5 µM | inactive

Now from value to molecule:

IC50 (K562) | inhibition [1] | SMILES
1.36 µM | Active | COc1cccc2c(=O)c3c(NCc4ccncc4)ccc(C(=O)NCCN(C)C)c3[nH]c12
11.3 µM | Active | COc1cccc2c(=O)c3c(NCc4cccnc4)ccc(C(=O)NCCCN(C)C)c3[nH]c12
11.9 µM | Active | COc1cccc2c(=O)c3c(NCc4ccncc4)ccc(C(=O)NCCCN(C)C)c3[nH]c12
> 50 µM | inactive | COCCNC(=O)c1ccc(NCc2ccncc2)c2c(=O)c3cccc(C)c3[nH]c12
8.25 µM | Active | Cc1cccc2c(=O)c3c(NCc4ccncc4)ccc(C(=O)NCCCN(C)C)c3[nH]c12
2.28 µM | Active | COc1cccc2c(=O)c3c(NCc4ccccn4)ccc(C(=O)NCCN(C)C)c3[nH]c12
3.08 µM | Active | COc1cccc2c(=O)c3c(NCCc4ccncc4)ccc(C(=O)NCCN(C)C)c3[nH]c12
6.12 µM | Active | COc1cccc2c(=O)c3c(NCc4ccccn4)ccc(C(=O)NCCCN(C)C)c3[nH]c12
0.93 µM | Active | COc1cccc2c(=O)c3c(NCc4cccnc4)ccc(C(=O)NCCN(C)C)c3[nH]c12
> 50 µM | inactive | COCCNC(=O)c1ccc(NCc2ccncc2)c2c(=O)c3cccc(OC)c3[nH]c12
6.07 µM | Active | COc1cccc2c(=O)c3c(NCc4ccncc4)ccc(C(=O)NCCCCN(C)C)c3[nH]c12
0.89 µM | Active | CN(C)CCNC(=O)c1ccc(NCc2ccncc2)c2c(=O)c3cccc(C(F)(F)F)c3[nH]c12
